Screens deposited in PubChem by Broad Institute.
IDH1 R132H inh = blocks human IDH1 R132H reductase activity. diaphorase/resazurin fluorescence, 60 min. 70,000 tested, 0.18% active. inhibition, % at 10 µM. O75874; in the data active means inhibition above about 34%; inconclusive means no clear call, values can overlap the other calls; inactive means below about 11%;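 further: 0% = DMSO and 100% = no enzyme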
Target sequence (O75874 whole entry R132H): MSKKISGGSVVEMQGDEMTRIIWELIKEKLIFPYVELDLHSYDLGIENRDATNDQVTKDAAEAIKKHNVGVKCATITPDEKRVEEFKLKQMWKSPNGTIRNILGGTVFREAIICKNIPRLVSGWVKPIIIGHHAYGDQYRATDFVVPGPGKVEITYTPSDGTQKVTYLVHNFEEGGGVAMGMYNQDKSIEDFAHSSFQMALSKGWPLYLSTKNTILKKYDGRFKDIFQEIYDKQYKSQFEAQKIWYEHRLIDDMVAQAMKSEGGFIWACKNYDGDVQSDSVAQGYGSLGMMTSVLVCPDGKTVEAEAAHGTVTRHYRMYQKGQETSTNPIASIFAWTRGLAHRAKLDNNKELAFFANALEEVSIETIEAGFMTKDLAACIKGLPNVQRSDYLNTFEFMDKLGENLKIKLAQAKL
KDM4C inh = blocks human GASC-1 (KDM4C) demethylase activity | Q9H3R0 | GST-KDM4C 2-372, H3K9me3 peptide, LANCE TR-FRET | inhibition, % at 12.5 µM | 96,000 tested, 0.15% active | AID 720574;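 active means mean replicate inhibition above about 25%, with at least 55% of replicates also reaching it, limit read from the data, passing the limit was not always enough; inconclusive means only one of those two conditions met; inactive means neither condition met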
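Test system – GST-tagged GASC-1 (JMJD2C) catalytic fragment, aa 2-372 · Medium – HEPES buffer, pH 7.5, plus ascorbate · Reagent – H3K9me3 peptide with Fe(II)/2OG · Compound – one test concentration per compound · Timing – 30 min reaction, 60 min detection, RT · Technique – TR-FRET with Eu antibody and ULight streptavidin, EDTA stop · Read-out basis – inhibition from TR-FRET ratio decrease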
T cruzi growth-1 = blocks T. cruzi growth in NIH3T3 culture | inhibition, % at 8.34 µM | AID 624255 | T. cruzi beta-gal in NIH3T3, GalScreen luminescence, 90 h | 77,000 tested, 5.9% active;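 active means mean inhibition above about 93%, with at least 55% of replicates each passing it, limit read from the data, passing the limit was not always enough; inconclusive means only one of those two conditions holds; inactive means neither condition holds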
T cruzi growth-2 = Trypanosoma cruzi proliferation inhibition. 5,600 tested, 72% active. shares compounds with T cruzi growth-1. inhibition, % at 8.35 µM. T. cruzi beta-gal in NIH3T3, GalScreen luminescence, 90 h;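 active means mean replicate inhibition above about 95% and at least 55% of replicates individually reaching it, limit read from the data; inconclusive means only one of the two criteria is met; inactive means neither criterion is met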
T cruzi growth-3 = inhibitors of T. cruzi proliferation | shares compounds with T cruzi growth-1 | 5,600 tested, 21% active | inhibition, % at 2.09 µM | T. cruzi beta-gal in NIH3T3, GalScreen luminescence, 90 h | AID 651740;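 active means mean inhibition above about 95%, with at least 55% of replicates also reaching it, limit read from the data; inconclusive means meets just one of the two conditions; inactive means meets neither condition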;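 further: plate controls were neutral control median for no effect and positive control median for full effect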
NIH3T3 tox = cytotoxicity in mouse NIH/3T3 fibroblasts | cytotoxicity (signal decrease), % at 8.35 µM | NIH/3T3 viability, CellTiter-Glo ATP luminescence, 90 h | shares compounds with T cruzi growth-1 | 5,600 tested, 14% active;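 active means mean signal decrease across replicates above about 35% based on untreated-well scatter, with enough replicates individually passing, limit read from the data; inconclusive means no rule stated though some were filed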;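 further: 0% = median of neutral control wells and 100% = median of positive control wells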
NIH3T3 tox 2 = NIH/3T3 (mouse) viability loss | shares compounds with T cruzi growth-1 | NIH/3T3 viability, CellTiter-Glo ATP luminescence, 90 h | inhibition, % at 24.9 µM | 5,600 tested, 56% active;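 active means mean loss of cell viability signal at or above a set limit, and enough replicates individually reaching it; inconclusive means meets only the mean limit or only the replicate share; inactive means meets neither condition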;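 further: 0% = median of neutral control wells and 100% = median of positive control wells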
* marks the source's active call; other numbers are inactive results; u = inconclusive; x = no result shown. The sample as a whole holds a higher share of hits than the screen did.

SMILES | IDH1 R132H inh | KDM4C inh | T cruzi growth-1 | T cruzi growth-2 | T cruzi growth-3 | NIH3T3 tox | NIH3T3 tox 2
C[C@@H]1CN([C@@H](C)CO)S(=O)(=O)c2ccc(C#CC3CC3)cc2O[C@@H]1CN(C)Cc1ccccc1F | 0 | 13 | 77 | x | x | x | x
Cn1ccnc1SCC(=O)Nc1cccc(F)c1 | -1 | x | x | x | x | x | x
CCCN(C)C[C@H]1Oc2cc(C#Cc3ccccc3)ccc2S(=O)(=O)N([C@H](C)CO)C[C@H]1C | -1 | -2 | 79 | x | x | x | x
C[C@@H]1CN([C@H](C)CO)C(=O)c2cc(NC(=O)Nc3ccccc3)ccc2O[C@H]1CN(C)Cc1ccc(C(F)(F)F)cc1 | 0 | 1 | 16 | x | x | x | x
CC(=O)N(C)C[C@H]1Oc2ncc(-c3ccc(C(=O)N(C)C)cc3)cc2C(=O)N([C@@H](C)CO)C[C@@H]1C | -3 | 3 | 38 | x | x | x | x
Cc1noc(C)c1NC(=O)Nc1ccc2c(c1)C(=O)N([C@@H](C)CO)C[C@@H](C)[C@H](CN(C)S(=O)(=O)c1ccc(Cl)cc1)OCCCC[C@@H](C)O2 | x | 0 | 94 | x | x | x | x
COc1cccc(-c2ccc3c(c2)[C@@H]2[C@@H](CCN2C(=O)Nc2ccccc2OC)[C@@H](CO)N3C)c1 | x | 8 | 85 | x | x | x | x
CC(C)NC(=O)N1CCCCN2[C@H](CO)[C@H](c3ccc(C#CC4CC4)cc3)[C@H]2C1 | x | 1 | 110* | 113* | 55 | 8 | 66*
CNC(=O)C[C@H]1CC[C@H]2[C@@H](COc3ccc(NC(=O)Nc4ccccc4OC)cc3C(=O)N2C)O1 | x | -1 | -2 | x | x | x | x
CC(C)CC#Cc1ccc([C@H]2[C@@H](CO)N3CCCCN(C(=O)Nc4ccccc4)C[C@@H]23)cc1 | x | -1 | 106* | 98* | 103* | 21 | 87*
O=C(c1ccccc1)N1CC[C@H]2[C@H](CO)Nc3ccc(C#Cc4cccc(F)c4)cc3[C@H]21 | x | 0 | 122* | 112* | 79 | 10 | 39*
O=C(Nc1ccc(F)cc1)N1C[C@H]2[C@@H](c3ccccc31)[C@H](CO)N2C(=O)c1ccccc1 | x | 1 | 102* | 98* | 64 | -2 | -4
C[C@H]1CN([C@@H](C)CO)S(=O)(=O)c2ccc(-c3ccc(F)cc3)cc2O[C@H]1CN(C)C(=O)C1CCCCC1 | 0 | -1 | 112* | 96* | 57 | 21 | 101*
COc1cccc(-c2ccc([C@@H]3[C@@H](CO)N4CCCCN(C(=O)c5ccc(F)cc5)C[C@H]34)cc2)c1 | x | -1 | 79 | x | x | x | x
O=S(=O)(c1ccccc1)N1CCCCN2[C@@H](CO)[C@H](c3ccc(-c4cncnc4)cc3)[C@@H]2C1 | x | 0 | 21 | x | x | x | x
COc1ccc2c3c(n(C)c2c1)[C@H](CO)N(Cc1ccccc1OC)CC31CCN(CC2CCOCC2)CC1 | x | 2 | x | x | x | x | x
C[C@H](CO)N1C[C@H](C)[C@H](CN(C)Cc2ccc(C(F)(F)F)cc2)Oc2c(NC(=O)c3ccncc3)cccc2C1=O | 0 | -1 | u | 91 | 92 | 20 | 19
O=C(CC1CC1)N1CC[C@@H]2[C@H](CO)Nc3ccc(-c4cccc(F)c4)cc3[C@@H]21 | x | 0 | 4 | x | x | x | x
COc1ccc(-c2ccc3c(c2)O[C@H](CN(C)CC2CCOCC2)[C@H](C)CN([C@H](C)CO)S3(=O)=O)cc1 | x | 1 | 39 | x | x | x | x
Cc1ccc(S(=O)(=O)N(C)C[C@@H]2OCCCC[C@@H](C)Oc3ccc(NS(=O)(=O)c4cccs4)cc3C(=O)N([C@@H](C)CO)C[C@@H]2C)cc1 | x | -1 | 103* | 104* | 70 | 12 | -2
COc1ccccc1C#Cc1ccc([C@@H]2[C@@H](C#N)N(C(=O)C3CC3)[C@H]2CO)cc1 | x | -2 | 99* | 108* | 86 | -9 | 34*
COc1ccccc1NC(=O)N1CCCCN2[C@H](CO)[C@@H](c3ccc(C#Cc4ccccc4)cc3)[C@H]2C1 | x | -2 | 112* | 102* | 102* | 119* | 105*
Cc1ccccc1S(=O)(=O)N1CCCCN2[C@@H](CO)[C@@H](c3ccc(C#CCN(C)C)cc3)[C@@H]2C1 | x | 3 | 99* | 107* | 89 | u | 103*
CCCC(=O)Nc1ccc2c(c1)OC[C@@H](C)N(Cc1cncnc1)C[C@H](C)[C@H](OC)CN(C)C2=O | 0 | 0 | -20 | x | x | x | x
CC(C)NC(=O)N(C)C[C@@H]1Oc2ncc(-c3ccccc3F)cc2C(=O)N([C@H](C)CO)C[C@H]1C | x | 2 | x | x | x | x | x
SMILES | IDH1 R132H inh | KDM4C inh | T cruzi growth-1 | T cruzi growth-2 | T cruzi growth-3 | NIH3T3 tox | NIH3T3 tox 2
C[C@H]1CN([C@@H](C)CO)C(=O)c2cccc(NC(=O)c3ccncc3)c2O[C@H]1CN(C)Cc1ccc(-c2ccccc2)cc1 | -4 | 1 | 107 | x | x | x | x
O=C(CSc1nc2ccccc2c(=O)n1-c1ccc(Br)cc1)Nc1cccc(F)c1 | 0 | x | x | x | x | x | x
C[C@H](CO)N1C[C@H](C)[C@@H](CN(C)Cc2ccncc2)OCCCC[C@H](C)Oc2ccc(NS(=O)(=O)c3cccs3)cc2C1=O | 19 | 1 | 21 | x | x | x | x
Cc1noc(C)c1NC(=O)Nc1ccc2c(c1)C(=O)N([C@H](C)CO)C[C@H](C)[C@H](CN(C)C(=O)c1ccccc1)OCCCC[C@@H](C)O2 | x | 3 | -73 | x | x | x | x
COc1ccc(S(=O)(=O)N2CCCCN3[C@H](C2)[C@H](c2ccc(C4=CCCCC4)cc2)[C@@H]3CO)cc1 | x | x | 117* | u | 43 | 20 | 27*
CC(=O)N(C)C[C@@H]1Oc2cc(C#Cc3ccccn3)ccc2S(=O)(=O)N([C@@H](C)CO)C[C@H]1C | -5 | 4 | 102* | 91 | 81 | -8 | 19
C[C@@H]1CN([C@@H](C)CO)S(=O)(=O)c2ccc(C#CC3CC3)cc2O[C@H]1CN(C)C(=O)c1cccc(F)c1 | -1 | -3 | x | x | x | x | x
O=C(NCC[C@@H]1CC[C@@H](NC(=O)C2CC2)[C@@H](CO)O1)c1cnccn1 | 0 | -4 | x | x | x | x | x
CC(C)NC(=O)N(C)C[C@H]1Oc2ncc(C#CC3(O)CCCC3)cc2C(=O)N([C@@H](C)CO)C[C@@H]1C | 1 | 0 | -19 | x | x | x | x
O=S(=O)(c1ccccc1)N1CC[C@@H]2[C@H](CO)Nc3ccc(C#Cc4ccccc4F)cc3[C@@H]21 | x | 6 | 69 | x | x | x | x
O=C(C[C@@H]1CC[C@H]2[C@@H](COC[C@H](O)CN2S(=O)(=O)c2ccc(Cl)cc2)O1)NCc1ccc(Cl)c(Cl)c1 | x | 0 | 59 | x | x | x | x
CCCc1cn(CC[C@@H]2CC[C@@H](NS(=O)(=O)c3ccccc3Cl)[C@H](CO)O2)nn1 | 0 | 4 | 41 | x | x | x | x
CO[C@H]1CN(C)C(=O)c2cc(NS(=O)(=O)c3ccc(Cl)cc3)ccc2OC[C@H](C)NC[C@@H]1C | 0 | 0 | -27 | x | x | x | x
O=S(=O)(c1ccc(F)cc1)N1CCCCN2[C@H](CO)[C@@H](c3ccc(C#CC4CC4)cc3)[C@H]2C1 | x | 0 | 94 | x | x | x | x
N#C[C@H]1[C@H](c2ccc(C#CC3CC3)cc2)[C@H](CO)N1S(=O)(=O)c1ccccc1 | x | 0 | 101* | 103* | 109* | -1 | 34*
